What was measured:
[1] = molecular target: Proto-oncogene tyrosine-protein kinase Src (Homo sapiens, UniProt P12931); test: Inhibition of SRC (unknown origin)
[2] = molecular target: Serine/threonine-protein kinase pim-1 (Homo sapiens, UniProt P11309); test: Inhibition of PIM1 (unknown origin)
Focal adhesion kinase 1 = Focal adhesion kinase 1 (Homo sapiens, UniProt Q05397); test: Inhibition of FAK (unknown origin)
[3] = molecular target: ALK tyrosine kinase receptor (Homo sapiens, UniProt Q9UM73); test: Inhibition of ALK (unknown origin)
Aurora kinase B = Aurora kinase B (Homo sapiens, UniProt Q96GD4); test: Inhibition of aurora-B (unknown origin)
[4] = molecular target: Dual specificity mitogen-activated protein kinase kinase 1 (Homo sapiens, UniProt Q02750); test: Inhibition of wild type MEK1 (unknown origin)
[5] = molecular target: Hepatocyte growth factor receptor (Homo sapiens, UniProt P08581); test: Inhibition of wild type MET (unknown origin)
[6] = molecular target: RAC-alpha serine/threonine-protein kinase (Homo sapiens, UniProt P31749); test: Inhibition of AKT1 (unknown origin)
[7] = molecular target: T1, Tyrosine-protein kinase receptor UFO (Homo sapiens, UniProt P30530); test: Inhibition of AXL (unknown origin)
T1 sequence (P30530 whole entry): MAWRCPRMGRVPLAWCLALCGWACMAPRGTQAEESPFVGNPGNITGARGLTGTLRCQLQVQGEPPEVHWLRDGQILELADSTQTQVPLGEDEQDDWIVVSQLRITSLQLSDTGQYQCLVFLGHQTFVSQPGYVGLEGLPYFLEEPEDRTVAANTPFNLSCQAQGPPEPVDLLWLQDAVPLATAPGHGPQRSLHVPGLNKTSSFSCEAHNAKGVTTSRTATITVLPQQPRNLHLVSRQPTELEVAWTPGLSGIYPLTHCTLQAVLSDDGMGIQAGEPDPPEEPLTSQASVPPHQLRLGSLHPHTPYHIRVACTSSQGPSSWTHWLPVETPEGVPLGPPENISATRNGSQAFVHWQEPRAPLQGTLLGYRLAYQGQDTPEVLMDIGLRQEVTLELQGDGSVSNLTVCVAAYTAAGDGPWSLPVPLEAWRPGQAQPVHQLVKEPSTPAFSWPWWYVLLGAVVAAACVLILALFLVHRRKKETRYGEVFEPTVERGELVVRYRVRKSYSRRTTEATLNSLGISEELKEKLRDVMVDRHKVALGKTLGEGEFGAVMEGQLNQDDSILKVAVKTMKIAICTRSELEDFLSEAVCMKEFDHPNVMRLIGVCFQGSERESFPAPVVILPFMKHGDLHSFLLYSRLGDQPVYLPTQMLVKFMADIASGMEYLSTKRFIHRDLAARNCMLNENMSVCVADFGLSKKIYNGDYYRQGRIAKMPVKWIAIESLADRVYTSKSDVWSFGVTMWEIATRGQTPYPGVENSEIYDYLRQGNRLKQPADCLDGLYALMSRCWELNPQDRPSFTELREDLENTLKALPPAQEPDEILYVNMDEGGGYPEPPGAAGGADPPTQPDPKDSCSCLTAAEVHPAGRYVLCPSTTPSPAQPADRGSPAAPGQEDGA

[8] = molecular target: Serine/threonine-protein kinase PLK1 (Homo sapiens, UniProt P53350); test: Inhibition of PLK1 (unknown origin)
[9] = molecular target: T2, NUAK family SNF1-like kinase 1 (Homo sapiens, UniProt O60285); test: Inhibition of ARK5 (unknown origin)
T2 sequence (O60285 whole entry): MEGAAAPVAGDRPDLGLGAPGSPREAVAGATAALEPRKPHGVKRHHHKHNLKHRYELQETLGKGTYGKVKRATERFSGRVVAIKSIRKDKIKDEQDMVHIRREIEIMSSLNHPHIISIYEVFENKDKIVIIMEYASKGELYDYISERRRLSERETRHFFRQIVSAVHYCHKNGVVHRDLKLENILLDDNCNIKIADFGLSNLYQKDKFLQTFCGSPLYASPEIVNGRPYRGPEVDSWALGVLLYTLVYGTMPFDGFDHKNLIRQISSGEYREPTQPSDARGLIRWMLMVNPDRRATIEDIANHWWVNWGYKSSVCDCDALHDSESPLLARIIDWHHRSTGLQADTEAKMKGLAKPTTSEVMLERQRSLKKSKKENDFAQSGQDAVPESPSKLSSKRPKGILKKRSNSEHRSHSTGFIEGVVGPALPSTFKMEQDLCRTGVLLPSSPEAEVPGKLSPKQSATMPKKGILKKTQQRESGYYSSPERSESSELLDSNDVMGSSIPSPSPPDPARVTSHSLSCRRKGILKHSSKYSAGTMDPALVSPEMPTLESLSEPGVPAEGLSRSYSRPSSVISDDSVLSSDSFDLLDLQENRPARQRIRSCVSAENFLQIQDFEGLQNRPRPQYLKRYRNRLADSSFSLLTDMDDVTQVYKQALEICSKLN

[10] = molecular target: Vascular endothelial growth factor receptor 2 (Homo sapiens, UniProt P35968); test: Inhibition of VEGFR2 (unknown origin)
[11] = molecular target: Serine/threonine-protein kinase Nek6 (Homo sapiens, UniProt Q9HC98); test: Inhibition of NEK6 (unknown origin)
[12] = molecular target: Serine/threonine-protein kinase N1 (Homo sapiens, UniProt Q16512); test: Inhibition of PRK1 (unknown origin)
[13] = molecular target: Insulin-like growth factor 1 receptor (Homo sapiens, UniProt P08069); test: Inhibition of IGF1R (unknown origin)
[14] = molecular target: T3, Serine/threonine-protein kinase Nek2 (Homo sapiens, UniProt P51955); test: Inhibition of NEK2 (unknown origin)
T3 sequence (P51955 whole entry): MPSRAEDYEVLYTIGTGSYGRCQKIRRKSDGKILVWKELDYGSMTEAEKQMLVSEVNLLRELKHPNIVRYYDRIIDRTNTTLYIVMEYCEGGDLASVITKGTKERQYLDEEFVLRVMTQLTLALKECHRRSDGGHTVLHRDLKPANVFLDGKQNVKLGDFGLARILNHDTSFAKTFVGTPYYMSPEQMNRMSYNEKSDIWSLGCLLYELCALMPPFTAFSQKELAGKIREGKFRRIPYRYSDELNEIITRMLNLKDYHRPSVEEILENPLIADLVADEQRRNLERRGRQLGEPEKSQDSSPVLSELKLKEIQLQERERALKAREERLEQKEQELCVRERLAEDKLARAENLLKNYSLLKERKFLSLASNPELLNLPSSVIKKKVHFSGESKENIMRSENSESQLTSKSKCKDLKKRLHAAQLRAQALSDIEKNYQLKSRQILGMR

Histone deacetylase 11 = Histone deacetylase 11 (Homo sapiens, UniProt Q96DB2); test: Inhibition of recombinant HDAC11 (unknown origin) using Fluor-de-Lys-SIRT1 as substrate by fluorescence assay
Histone deacetylase = test: Inhibition of HDAC in human K562 cell extract using Fluor-de-Lys deacetylase as substrate preincubated for 45 mins measured after 15 mins by fluorescence assay; assay type: protein assay
Histone deacetylase 2 = Histone deacetylase 2 (Homo sapiens, UniProt Q92769); test: Inhibition of recombinant HDAC2 (unknown origin) using Fluor-de-Lys-SIRT1 as substrate by fluorescence assay
[15] = Antiproliferative activity against human U937 cells assessed as growth inhibition at 5 uM after 72 hrs; assay type: functional; conditions: U-937, 72 h, read-out: GI
In short: (§1)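 RAJI and U-937 cells from ATCC, grown in RPMI 1640 with 10% heat-inactivated fetal calf serum and 1% antibiotic–antimycotic at 37 °C, humid 5% CO2. Treated 72 h; DMSO-treated cells as negative control; proliferation measured by a previously described method.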

[16] = molecular target: Protein deacetylase HDAC6 (Homo sapiens, UniProt Q9UBN7); test: Inhibition of recombinant HDAC6 (unknown origin) using Fluor-de-Lys-SIRT1 as substrate by fluorescence assay
Raji [17] = test: Antiproliferative activity against human Raji cells assessed as growth inhibition at 5 uM after 72 hrs; assay type: functional; conditions: read-out: GI; in short: as §1
PBMC = test: Cytotoxicity against PBMC (unknown origin) assessed as growth inhibition after 48 hrs; assay type: cell-based
In short: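 PBMCs isolated by a prior method, cultured in RPMI 1640 with 10% heat-inactivated FCS and 1% antibiotic–antimycotic at 37 °C, 5% CO2. Viability read after 48 h treatment, against DMSO-treated controls.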

Histone deacetylase 1 = Histone deacetylase 1 (Homo sapiens, UniProt Q13547); test: Inhibition of recombinant HDAC1 (unknown origin) using Fluor-de-Lys-SIRT1 as substrate by fluorescence assay
[18] = molecular target: Polyamine deacetylase HDAC10 (Homo sapiens, UniProt Q969S8); test: Inhibition of recombinant HDAC10 (unknown origin) using Fluor-de-Lys-SIRT1 as substrate by fluorescence assay
Histone deacetylase 8 = Histone deacetylase 8 (Homo sapiens, UniProt Q9BY41); test: Inhibition of recombinant HDAC8 (unknown origin) using Fluor-de-Lys-HDAC8 as substrate by fluorescence assay
Histone deacetylase 3 = Histone deacetylase 3 (Homo sapiens, UniProt O15379); test: Inhibition of recombinant HDAC3 (unknown origin) using Fluor-de-Lys-SIRT1 as substrate by fluorescence assay
Raji [19] = test: Antiproliferative activity against human Raji cells assessed as growth inhibition at 25 uM after 72 hrs; assay type: functional; conditions: read-out: GI; in short: as §1
[20] = Antiproliferative activity against human U937 cells assessed as growth inhibition at 25 uM after 72 hrs; assay type: functional; conditions: U-937, 72 h, read-out: GI; in short: as §1

Chain of RAC-alpha serine/threonine-protein kinase (P31749 whole entry): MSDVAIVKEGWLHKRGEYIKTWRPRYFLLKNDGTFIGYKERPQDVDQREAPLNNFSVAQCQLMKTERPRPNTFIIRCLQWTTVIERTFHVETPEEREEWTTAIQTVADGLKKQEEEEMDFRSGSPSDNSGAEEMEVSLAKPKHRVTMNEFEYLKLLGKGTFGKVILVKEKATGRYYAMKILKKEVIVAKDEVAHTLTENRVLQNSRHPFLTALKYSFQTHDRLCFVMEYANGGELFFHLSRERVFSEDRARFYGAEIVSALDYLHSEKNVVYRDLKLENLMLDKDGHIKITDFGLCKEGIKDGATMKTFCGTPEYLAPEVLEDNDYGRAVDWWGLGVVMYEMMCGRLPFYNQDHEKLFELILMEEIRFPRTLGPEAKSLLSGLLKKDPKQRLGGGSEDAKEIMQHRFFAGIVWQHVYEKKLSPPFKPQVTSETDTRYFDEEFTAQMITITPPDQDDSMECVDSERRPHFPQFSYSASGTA
Chain of Dual specificity mitogen-activated protein kinase kinase 1 (Q02750 whole entry): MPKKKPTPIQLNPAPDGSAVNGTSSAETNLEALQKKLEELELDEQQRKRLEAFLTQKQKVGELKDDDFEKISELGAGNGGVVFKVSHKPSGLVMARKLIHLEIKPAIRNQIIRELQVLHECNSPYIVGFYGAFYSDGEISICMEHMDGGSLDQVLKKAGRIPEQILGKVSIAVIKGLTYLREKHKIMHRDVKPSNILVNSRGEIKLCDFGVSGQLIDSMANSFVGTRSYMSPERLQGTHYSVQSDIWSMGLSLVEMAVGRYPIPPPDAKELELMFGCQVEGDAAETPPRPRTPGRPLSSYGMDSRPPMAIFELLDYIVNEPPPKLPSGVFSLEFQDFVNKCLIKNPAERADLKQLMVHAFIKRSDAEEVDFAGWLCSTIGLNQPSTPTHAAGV
Chain of Serine/threonine-protein kinase pim-1 (P11309 whole entry): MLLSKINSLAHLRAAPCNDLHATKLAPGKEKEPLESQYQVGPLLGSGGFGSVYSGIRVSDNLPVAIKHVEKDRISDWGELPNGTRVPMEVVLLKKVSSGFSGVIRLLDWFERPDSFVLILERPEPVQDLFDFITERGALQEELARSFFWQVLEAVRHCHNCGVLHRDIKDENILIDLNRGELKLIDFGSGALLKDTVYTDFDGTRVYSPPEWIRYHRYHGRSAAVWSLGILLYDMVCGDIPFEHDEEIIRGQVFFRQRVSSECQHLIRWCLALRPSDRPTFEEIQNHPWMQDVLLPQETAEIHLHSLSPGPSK
Chain of Proto-oncogene tyrosine-protein kinase Src (P12931 2-536 limits assumed): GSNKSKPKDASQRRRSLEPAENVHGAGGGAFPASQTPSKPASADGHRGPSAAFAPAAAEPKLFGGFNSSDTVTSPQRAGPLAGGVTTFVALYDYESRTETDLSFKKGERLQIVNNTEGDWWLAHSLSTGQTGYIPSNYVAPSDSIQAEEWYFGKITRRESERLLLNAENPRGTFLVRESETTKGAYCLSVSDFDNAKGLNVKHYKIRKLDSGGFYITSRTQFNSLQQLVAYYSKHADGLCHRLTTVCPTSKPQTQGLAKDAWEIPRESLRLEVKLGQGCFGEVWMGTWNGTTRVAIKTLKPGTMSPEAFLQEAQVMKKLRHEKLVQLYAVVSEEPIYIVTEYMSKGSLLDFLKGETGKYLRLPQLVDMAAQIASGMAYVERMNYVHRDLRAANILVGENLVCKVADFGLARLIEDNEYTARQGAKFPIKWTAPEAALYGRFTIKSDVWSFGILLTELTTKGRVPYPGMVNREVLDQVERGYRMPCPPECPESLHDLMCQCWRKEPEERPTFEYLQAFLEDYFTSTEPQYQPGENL
Chain of ALK tyrosine kinase receptor (Q9UM73 whole entry): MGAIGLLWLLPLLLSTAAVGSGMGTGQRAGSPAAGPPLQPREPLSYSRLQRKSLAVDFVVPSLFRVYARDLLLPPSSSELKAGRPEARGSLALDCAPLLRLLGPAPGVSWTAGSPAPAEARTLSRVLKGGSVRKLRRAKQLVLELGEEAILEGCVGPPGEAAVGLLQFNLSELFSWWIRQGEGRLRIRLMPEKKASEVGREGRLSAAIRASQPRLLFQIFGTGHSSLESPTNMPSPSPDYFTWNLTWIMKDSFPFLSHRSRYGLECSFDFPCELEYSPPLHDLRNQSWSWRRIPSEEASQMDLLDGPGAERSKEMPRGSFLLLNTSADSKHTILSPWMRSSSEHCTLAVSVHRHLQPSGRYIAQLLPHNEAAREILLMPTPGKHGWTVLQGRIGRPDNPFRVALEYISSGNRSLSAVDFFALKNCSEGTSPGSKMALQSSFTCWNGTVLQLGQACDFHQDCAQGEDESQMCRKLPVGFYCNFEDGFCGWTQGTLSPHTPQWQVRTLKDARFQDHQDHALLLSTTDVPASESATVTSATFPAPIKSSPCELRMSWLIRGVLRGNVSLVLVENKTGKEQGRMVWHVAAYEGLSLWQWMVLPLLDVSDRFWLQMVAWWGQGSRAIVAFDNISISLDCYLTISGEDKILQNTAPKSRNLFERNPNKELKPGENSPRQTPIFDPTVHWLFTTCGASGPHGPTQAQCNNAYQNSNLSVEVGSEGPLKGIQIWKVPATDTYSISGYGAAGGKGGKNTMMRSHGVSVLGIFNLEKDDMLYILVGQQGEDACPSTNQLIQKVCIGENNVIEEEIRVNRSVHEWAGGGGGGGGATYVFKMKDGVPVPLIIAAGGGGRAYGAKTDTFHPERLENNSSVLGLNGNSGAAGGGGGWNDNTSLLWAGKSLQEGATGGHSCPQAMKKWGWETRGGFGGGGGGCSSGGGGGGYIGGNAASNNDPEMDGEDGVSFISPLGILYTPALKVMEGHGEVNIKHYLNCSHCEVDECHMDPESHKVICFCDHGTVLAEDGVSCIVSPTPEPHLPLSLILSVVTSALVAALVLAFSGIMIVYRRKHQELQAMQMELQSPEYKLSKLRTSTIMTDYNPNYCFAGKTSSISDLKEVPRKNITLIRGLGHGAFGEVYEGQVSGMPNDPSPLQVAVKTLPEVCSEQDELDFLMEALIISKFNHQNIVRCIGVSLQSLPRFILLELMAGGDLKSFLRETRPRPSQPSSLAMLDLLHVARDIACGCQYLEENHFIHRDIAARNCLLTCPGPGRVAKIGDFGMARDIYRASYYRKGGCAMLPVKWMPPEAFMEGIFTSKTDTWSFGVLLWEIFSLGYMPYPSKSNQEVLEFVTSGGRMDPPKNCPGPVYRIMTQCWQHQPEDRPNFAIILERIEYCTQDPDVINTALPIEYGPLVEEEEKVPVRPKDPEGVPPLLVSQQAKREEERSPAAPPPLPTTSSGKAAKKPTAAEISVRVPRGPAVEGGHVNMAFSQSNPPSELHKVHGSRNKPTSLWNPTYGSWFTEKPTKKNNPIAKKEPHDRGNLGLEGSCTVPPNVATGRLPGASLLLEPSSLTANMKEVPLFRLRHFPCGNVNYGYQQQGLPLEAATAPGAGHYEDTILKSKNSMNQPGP
Chain of Serine/threonine-protein kinase PLK1 (P53350 whole entry): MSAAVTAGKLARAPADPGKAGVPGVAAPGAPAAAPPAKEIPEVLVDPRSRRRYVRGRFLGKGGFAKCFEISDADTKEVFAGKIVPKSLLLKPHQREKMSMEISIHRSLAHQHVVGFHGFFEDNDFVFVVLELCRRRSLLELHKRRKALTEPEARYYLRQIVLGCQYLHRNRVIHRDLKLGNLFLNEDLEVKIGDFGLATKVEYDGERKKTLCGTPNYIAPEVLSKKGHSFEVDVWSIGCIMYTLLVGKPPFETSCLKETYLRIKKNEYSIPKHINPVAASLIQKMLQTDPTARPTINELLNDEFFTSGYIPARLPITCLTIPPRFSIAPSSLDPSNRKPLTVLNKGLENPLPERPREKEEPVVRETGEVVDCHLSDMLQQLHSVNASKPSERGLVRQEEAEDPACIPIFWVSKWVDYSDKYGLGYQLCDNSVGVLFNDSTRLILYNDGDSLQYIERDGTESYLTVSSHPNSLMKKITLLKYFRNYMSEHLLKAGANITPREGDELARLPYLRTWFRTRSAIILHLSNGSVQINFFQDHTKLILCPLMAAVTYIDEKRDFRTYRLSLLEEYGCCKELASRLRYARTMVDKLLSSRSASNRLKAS
Chain of Serine/threonine-protein kinase N1 (Q16512 whole entry): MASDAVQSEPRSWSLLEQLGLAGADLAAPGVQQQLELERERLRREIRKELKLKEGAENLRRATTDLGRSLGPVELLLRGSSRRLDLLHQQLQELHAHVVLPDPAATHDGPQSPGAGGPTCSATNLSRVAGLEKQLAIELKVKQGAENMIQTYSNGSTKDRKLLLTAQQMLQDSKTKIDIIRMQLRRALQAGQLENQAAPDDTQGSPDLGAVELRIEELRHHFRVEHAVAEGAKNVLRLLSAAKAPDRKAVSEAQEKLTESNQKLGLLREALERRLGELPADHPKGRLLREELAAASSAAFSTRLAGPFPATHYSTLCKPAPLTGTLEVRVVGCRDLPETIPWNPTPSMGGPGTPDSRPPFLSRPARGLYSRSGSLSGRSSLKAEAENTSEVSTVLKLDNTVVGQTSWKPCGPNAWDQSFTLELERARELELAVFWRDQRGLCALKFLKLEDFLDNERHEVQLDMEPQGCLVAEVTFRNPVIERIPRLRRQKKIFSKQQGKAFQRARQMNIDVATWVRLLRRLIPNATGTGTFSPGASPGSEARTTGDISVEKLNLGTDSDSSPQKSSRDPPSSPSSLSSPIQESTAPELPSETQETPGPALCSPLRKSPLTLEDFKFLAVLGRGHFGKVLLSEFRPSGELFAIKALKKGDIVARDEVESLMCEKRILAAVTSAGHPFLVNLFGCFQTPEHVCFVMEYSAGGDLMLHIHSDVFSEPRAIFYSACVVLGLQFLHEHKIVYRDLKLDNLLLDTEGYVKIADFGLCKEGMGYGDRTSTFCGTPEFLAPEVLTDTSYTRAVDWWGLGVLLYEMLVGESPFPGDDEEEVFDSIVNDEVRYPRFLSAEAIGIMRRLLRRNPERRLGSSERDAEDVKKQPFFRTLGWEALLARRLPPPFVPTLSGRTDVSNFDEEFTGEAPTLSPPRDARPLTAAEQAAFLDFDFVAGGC

Compound	IC50 [1] [µM]	IC50 [2] [µM]	IC50 (Focal adhesion kinase 1) [µM]	IC50 [3] [µM]	IC50 (Aurora kinase B) [µM]	IC50 [4] [µM]	IC50 [5] [µM]	IC50 [6] [µM]	IC50 [7] [µM]	IC50 [8] [µM]	IC50 [9] [µM]	IC50 [10] [µM]	IC50 [11] [µM]	IC50 [12] [µM]	IC50 [13] [µM]	IC50 [14] [µM]	IC50 (Histone deacetylase 11) [µM]	IC50 (Histone deacetylase) [µM]	IC50 (Histone deacetylase 2) [µM]	IC50 [16] [µM]	further results
Cc1c(O)c(O)c(O)c2c1COC2=O	3.56	21.3	7.52	5.02	8.69	> 100	8.63	23.2	2.46	11.8	10	5.96	13.6	18.6	0.56	6.55					
COC1OC(=O)c2c(O)c(O)c(O)c(C)c21 (racemic)	12.6	> 30	16.3	9.76	22.6	> 30	9.65	> 30	6.39	> 30	29.8	26.4	> 30	> 30	2.04	11.8					
Cc1c(O)c(O)c2c(c1C=O)[C@@H]1O[C@H](O2)c2c(C)c(O)c(O)c(O)c2C1=O (racemic)	0.37	3.1	0.42	0.18	2.51	> 30	0.58	2.15	0.16	3.18	2.51	0.32	0.52	4.48	0.07	1.83	11.7	9.8	10	4.6	inhibition of growth at 5 µM [15]: 32%; inhibition of growth at 5 µM (Raji [17]): 50%; Activity (PBMC): Non-toxic; IC50 (Histone deacetylase 1): 8.6 µM; IC50 [18]: 8.4 µM; IC50 (Histone deacetylase 8): 1.6 µM; IC50 (Histone deacetylase 3): 12.4 µM
O=c1c(O)c(-c2ccc(O)c(O)c2)oc2cc(O)cc(O)c12 [QUERCETIN]	0.12		1.2	3.32	0.91	> 10	0.58	5.39	0.96		5.09		4.23	5.8	0.3	5.73					
COCc1c(C)c(O)c(O)c(O)c1C=O	20	> 30	20.6	9.33	20.6	> 30	> 30	> 30	11	> 30	> 30	> 30	> 30	> 30	3.5	> 30					
Cc1c(O)c(O)c(O)c(C=O)c1-c1cc2c(C=O)c(C)c(O)c(O)c2o1	0.49	4.44	0.8	0.25	7.29	> 30	1.12	4.07	0.22	6.31	3.77	0.39	1.85	9	0.15	3.78	12.9	14.2	9.1	6.5	inhibition of growth at 25 µM (Raji [19]): 55%; Activity (PBMC): Non-toxic; IC50 (Histone deacetylase 1): 8.8 µM; IC50 [18]: 8.1 µM; inhibition of growth at 25 µM [20]: 30%; IC50 (Histone deacetylase 8): 2.1 µM; IC50 (Histone deacetylase 3): 6.9 µM

From ChEMBL document CHEMBL3102702, “Protein kinase and HDAC inhibitors from the endophytic fungus Epicoccum nigrum” (J Nat Prod, 2014)
